Experimental data taken from ChEMBL document CHEMBL3576783, “Synthesis and evaluation of 1,2,4-triazolo[1,5-a]pyrimidines as antibacterial agents against Enterococcus faecium” (J Med Chem, 2015).
Converted amounts (≈) assume the structure as drawn. The source made the active and inactive calls. No cut-off for these calls is given here.

Key:
Enterococcus faecium [1] = experiment: Antibacterial activity against Enterococcus faecium C9 assessed as bacterial growth inhibition after 16-20 hrs by broth microdilution method; format: functional
Outline: (§1)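 CLSI broth microdilution in cation-adjusted Mueller Hinton II broth, triplicate. Cultures grown to OD600 about 0.60-0.80, diluted 100-fold; final inoculum 5×10^5 CFU/mL. Compounds from 5 mg/mL DMSO stock diluted in medium, final 2% (v/v) DMSO plus 0.25% (v/v) glacial acetic acid. Incubated 35 °C, 16-20 h, then MIC read.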

[2] = Induction of hemolysis in RBC (unknown origin) at 64 ug/ml; settings: erythrocytes
Enterococcus faecium [3] = experiment: Antibacterial activity against vancomycin-susceptible Enterococcus faecium 119-39A assessed as bacterial growth inhibition after 16-20 hrs by broth microdilution method; format: functional; outline: as §1
Plasma = experiment: Plasma protein binding in human at 10 uM by rapid equilibrium dialysis method; format: ADME, cell-free
Outline: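 Human plasma centrifuged to clear particulates, spiked with compound to final 10 μM in 0.1% DMSO. Dialysed against 0.1 M sodium phosphate buffer, pH 7.4, at 37 °C overnight with shaking in a rapid equilibrium dialysis device. Buffer and plasma sides extracted with acetonitrile containing internal standard and analysed by UPLC-MRM. Binding calculated as (Cp−Cf)/Cp×100.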

Staphylococcus aureus [4] = experiment: Inhibition of Staphylococcus aureus PBP2a up to 100 ug/ml by BIOCILLIN FL based fluorescence analysis
Outline: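 Recombinant purified PBP2a (final 2 μM) preincubated with inhibitor in 25 mM Hepes, 1 M NaCl, pH 7.0, 37 °C, 10 min. BOCILLIN FL (final 20 μM) then added for 10 min at 37 °C. Samples boiled in SDS buffer and run on 12% SDS-PAGE. Fluorescent bands scanned and quantified against a no-inhibitor control.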

Pseudomonas aeruginosa = experiment: Antibacterial activity against Pseudomonas aeruginosa ATCC 27853 assessed as bacterial growth inhibition after 16-20 hrs by broth microdilution method; format: functional, organism-based
Outline: (§2)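 CLSI broth microdilution in cation-adjusted Mueller Hinton II broth, run in triplicate. Cultures grown to OD600 about 0.60-0.80, diluted 100-fold, final inoculum 5×10^5 CFU/mL. Compounds diluted from 5 mg/mL DMSO stocks; final 2% (v/v) DMSO plus 0.25% (v/v) glacial acetic acid. Plates incubated at 35 °C for 16-20 h before reading the MIC.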

Liver = experiment: Half life in human liver S9 at 10 uM after 60 mins by UPLC analysis; format: ADME, subcellular, Liver S9 fraction; settings: s9, 1 h
Outline: (§3)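 Pooled human liver S9 (1 mg/mL) with 1 mM NADPH and 10 μM compound in sodium phosphate buffer (0.20 M phosphate, 0.15 M NaCl, pH 7.4), 37 °C for 60 min. Six time points quenched in acetonitrile with internal standard, analysed by UPLC-MRM. Half-life taken from first-order rate constant; CLint scaled with 45 mg protein/g liver and 20 g liver/kg. Run in duplicate.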

Enterobacter sp. = experiment: Antibacterial activity against Enterobacter sp. assessed as bacterial growth inhibition after 16-20 hrs by broth microdilution method; format: functional, organism-based; outline: as §2
Enterococcus faecium [5] = experiment: Antibacterial activity against copper, erythromycin, teracycline-resistant and vancomycin and teicoplanin-sensitive Enterococcus faecium ATCC BAA2127 assessed as bacterial growth inhibition after 16-20 hrs by broth microdilution method; format: functional; outline: as §1
Enterococcus faecium [6] = experiment: Antibacterial activity against Enterococcus faecium C68 assessed as bacterial growth inhibition after 16-20 hrs by broth microdilution method; format: functional; outline: as §1
Klebsiella pneumoniae = experiment: Antibacterial activity against Klebsiella pneumoniae ATCC 700603 assessed as bacterial growth inhibition after 16-20 hrs by broth microdilution method; format: functional, organism-based; outline: as §2
Acinetobacter baumannii = experiment: Antibacterial activity against Acinetobacter baumannii ATCC 17961 assessed as bacterial growth inhibition after 16-20 hrs by broth microdilution method; format: functional, organism-based; outline: as §2
Staphylococcus aureus [7] = experiment: Antibacterial activity against Staphylococcus aureus ATCC 29213 assessed as bacterial growth inhibition after 16-20 hrs by broth microdilution method; format: functional, organism-based; outline: as §2
Enterococcus faecium [8] = experiment: Antibacterial activity against Enterococcus faecium C38 assessed as bacterial growth inhibition after 16-20 hrs by broth microdilution method; format: functional; outline: as §1
Enterococcus faecium [9] = experiment: microbe, parasite or virus in culture; settings: NCTC 7171
BL21-DE3 = experiment: Inhibition of Enterococcus faecium D63r PBP5fm expressed in Escherichia coli BL21 (DE3) cells up to 100 ug/ml after 10 to 20 mins by BIOCILLIN FL-based fluorescence assay
Outline: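 Recombinant PBP5fm lacking the signal peptide, expressed in E. coli BL21(DE3) and purified by anion-exchange then chelating chromatography. Enzyme (40 μM) preincubated with inhibitor in 25 mM Hepes, 1 M NaCl, pH 7.0 at 37 °C for 20 min. BOCILLIN FL (30 μM) then added for a further 20 min. Bands resolved on 12% SDS-PAGE and fluorescence quantified against a no-inhibitor control.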

[10] = Apparent intrinsic clearance in human liver S9 at 10 uM after 60 mins by UPLC analysis; format: ADME, subcellular, Liver S9 fraction; settings: read-out: CLH(app); outline: as §3
Enterococcus faecium [11] = experiment: Antibacterial activity against vancomycin and teicoplanin-resistant Enterococcus faecium ATCC 700221 isolated from human faeces assessed as bacterial growth inhibition after 16-20 hrs by broth microdilution method; format: functional; settings: ATCC 700221, Feces
Outline: as §1, with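 “Broth” for “CLSI broth”, “broth, run to CLSI method,” for “broth,”, “Cells” for “Cultures”, “~0.60-0.80,” for “about 0.60-0.80,”, “stocks” for “stock”, “°C for” for “°C,”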

Enterococcus faecium [12] = experiment: Inhibition of peptidoglycan synthesis in Enterococcus faecium NCTC 7171 assessed as decrease in D-[2,3-3H]-alanine incorporation at 8 ug/ml after 120 mins by liquid scintillation counting analysis; format: functional, organism-based
Outline: (§4)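 E. faecium NCTC 7171 grown in brain-heart infusion at 37 °C to early-log phase. Tritiated precursor (1 uCi/mL) added and incubated 5 min; compound then added at 8 μg/mL with DMSO negative control, followed by 2 h growth. Samples taken every 20 min, precipitated in 20% ice-cold TCA, filtered, washed with TCA and ethanol, and scintillation-counted in duplicate. Value reported at 120 min.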

Enterococcus faecium [13] = experiment: Inhibition of transcription in Enterococcus faecium NCTC 7171 assessed as decrease in [5,6-3H]-uridine incorporation into RNA at 8 ug/ml after 120 mins by liquid scintillation counting analysis; format: functional, organism-based; outline: as §4
Enterococcus faecium [14] = experiment: Inhibition of DNA replication in Enterococcus faecium NCTC 7171 assessed as decrease in [methyl-3H]-thymidine incorporation into DNA at 8 ug/ml after 120 mins by liquid scintillation counting analysis; format: functional, organism-based; outline: as §4
Escherichia coli = experiment: Effect on beta-galactosidase reporter gene translation in Escherichia coli S30 extract by transcription/translation assay; format: functional
Enterococcus faecium [15] = experiment: Inhibition of translation in Enterococcus faecium NCTC 7171 assessed as decrease in L-[4,5-3H]-leucine incorporation into protein at 8 ug/ml after 120 mins by liquid scintillation counting analysis; format: functional, organism-based; outline: as §4

Compound | MIC (Enterococcus faecium [1]) [µg/mL] | Activity [2] [%] | MIC (Enterococcus faecium [3]) [µg/mL] | PPB (Plasma) [%] | inhibition (Staphylococcus aureus [4]) | t1/2 (Liver) [min] | MIC (Enterococcus faecium [5]) [µg/mL] | MIC (Enterococcus faecium [6]) [µg/mL] | MIC (Enterococcus faecium [8]) [µg/mL] | MBC (Enterococcus faecium [9]) [µg/mL] | MIC (Enterococcus faecium [9]) [µg/mL] | inhibition (BL21-DE3) | CLint scaled at 10 µM [10] [mL/min/kg] | MIC (Enterococcus faecium [11]) [µg/mL] | other results
CC1=C(C(N)=O)C(c2ccc(C(C)C)cc2)n2nc(SCc3ccccc3)nc2N1 (stereo not given) | 16 (≈ 38.1 µM) | 22 | 4 (≈ 9.53 µM) | 98.7 | inactive | 56 | 4 (≈ 9.53 µM) | 16 (≈ 38.1 µM) | 16 (≈ 38.1 µM) | 32 (≈ 76.3 µM) | 8 (≈ 19.1 µM) | inactive | 11.1 |  | inhibition (Pseudomonas aeruginosa): inactive; inhibition (Enterobacter sp.): inactive; inhibition (Klebsiella pneumoniae): inactive; inhibition (Acinetobacter baumannii): inactive; inhibition (Staphylococcus aureus [7]): inactive
CC1=C(C(N)=O)C(c2ccc(N(C)C)cc2)n2nc(SCc3ccccc3)nc2N1 (stereo not given) |  | 2 | 4 (≈ 9.51 µM) | 97.6 |  | > 60 | 4 (≈ 9.51 µM) |  | 16 (≈ 38 µM) | 32 (≈ 76.1 µM) | 4 (≈ 9.51 µM) |  | < 10.4 | 4 (≈ 9.51 µM) | inhibition (Enterococcus faecium [12]): Active; inhibition (Enterococcus faecium [13]): inactive; inhibition (Enterococcus faecium [14]): inactive; Activity (Escherichia coli): inactive; inhibition (Enterococcus faecium [15]): inactive
CN[C@H](CC(C)C)C(=O)N[C@H]1C(=O)N[C@@H](CC(N)=O)C(=O)N[C@H]2C(=O)N[C@H]3C(=O)N[C@H](C(=O)N[C@H](C(=O)O)c4cc(O)cc(O)c4-c4cc3ccc4O)[C@H](O)c3ccc(c(Cl)c3)Oc3cc2cc(c3O[C@@H]2O[C@H](CO)[C@@H](O)[C@H](O)[C@H]2O[C@H]2C[C@](C)(N)[C@H](O)[C@H](C)O2)Oc2ccc(cc2Cl)[C@H]1O [VANCOMYCIN] |  |  |  |  |  |  |  | 64 (≈ 44.2 µM) | 64 (≈ 44.2 µM) |  |  |  |  | 16 (≈ 11 µM) | 
CC1=C(C(N)=O)C(c2ccc(N(C)C)cc2)n2nc(SCc3ccc(C#N)cc3)nc2N1 (stereo not given) | 4 (≈ 8.98 µM) | 1 | 8 (≈ 18 µM) | 96.8 | inactive | > 60 |  | 4 (≈ 8.98 µM) | 16 (≈ 35.9 µM) | 16 (≈ 35.9 µM) |  | inactive | < 10.4 | 8 (≈ 18 µM) | 
CC1=C(C(N)=O)C(c2ccc(OC(C)C)cc2)n2nc(SCc3ccccc3)nc2N1 (stereo not given) |  | < 1 |  |  |  | 57 | 16 (≈ 36.7 µM) |  | 32 (≈ 73.5 µM) |  | 4 (≈ 9.18 µM) |  | 10.9 | 8 (≈ 18.4 µM) | 
